What all share (assay type): functional
In one test the test system is Streptococcus pyogenes. Kind of test: Antimicrobial activity against Streptococcus pyogenes 49 assessed as growth inhibition after 20 to 24 hrs by broth microdilution method. The method in brief: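 Streptococcus pyogenes was grown in Todd Hewitt broth and tested by CLSI broth microdilution. The MIC is the lowest concentration causing complete suppression of visible growth.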

The next test has as its system Bacillus subtilis. The test can be described thus: Antimicrobial activity against Bacillus subtilis 168 assessed as growth inhibition after 20 to 24 hrs by broth microdilution method. The method in brief: (§1)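 CLSI broth microdilution in Mueller Hinton broth supplemented with 20 mg/L CaCl2 and 10 mg/L MgCl2. Cells from frozen stocks were seeded at 5 × 10^5 cfu/mL and incubated at 37 °C, then read after 20−24 h. The MIC is the lowest concentration giving complete suppression of visible growth.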

A further test relates to Micrococcus luteus. Kind of test: Antimicrobial activity against Micrococcus luteus 108 assessed as growth inhibition after 20 to 24 hrs by broth microdilution method. The method in brief: as §1
Test [1] relates to Staphylococcus aureus. Kind of test: Antimicrobial activity against Staphylococcus aureus ATCC 29213 assessed as growth inhibition after 20 to 24 hrs by broth microdilution method. The method in brief:
as §1

Test [2] deals with Staphylococcus aureus. The test can be described thus: Antimicrobial activity against Staphylococcus aureus ATCC 6538P assessed as growth inhibition after 20 to 24 hrs by broth microdilution method. The method in brief:
as §1

Each structure is given as a SMILES string. Values after ≈ are worked out from the molar mass of the structure shown.

As for `C=C1C(=O)[C@]2(OC)C(=O)O[C@@]34C[C@H](C)C(C(=O)O)=C[C@@H]3CCC[C@@H](C)C[C@@H](C)[C@H]1O[C@H]24` (relative stereo), the MIC in the test with Streptococcus pyogenes was found to be 16 µg/mL (≈ 37 µM); with Bacillus subtilis, 8 µg/mL (≈ 18.5 µM); in the test with Micrococcus luteus, 8 µg/mL (≈ 18.5 µM); in the test with Staphylococcus aureus [1] it was 2 µg/mL (≈ 4.62 µM); in the test on Staphylococcus aureus [2] it was 2 µg/mL (≈ 4.62 µM).

For the compound `C=C1C(=O)[C@]2(OC)C(=O)O[C@@]34C[C@H](C)C(C(=O)O)=C[C@@H]3CCC[C@@H](C)[C@H](O)[C@@H](C)[C@H]1O[C@H]24` (relative stereo), the MIC with Streptococcus pyogenes is 8 µg/mL (≈ 17.8 µM); in the test with Bacillus subtilis, 128 µg/mL (≈ 285 µM); with Micrococcus luteus, 8 µg/mL (≈ 17.8 µM); in the test on Staphylococcus aureus [1], 64 µg/mL (≈ 143 µM); in the test with Staphylococcus aureus [2], 32 µg/mL (≈ 71.3 µM).

For `CN[C@H](CC(C)C)C(=O)N[C@H]1C(=O)N[C@@H](CC(N)=O)C(=O)N[C@H]2C(=O)N[C@H]3C(=O)N[C@H](C(=O)N[C@H](C(=O)O)c4cc(O)cc(O)c4-c4cc3ccc4O)[C@H](O)c3ccc(c(Cl)c3)Oc3cc2cc(c3O[C@@H]2O[C@H](CO)[C@@H](O)[C@H](O)[C@H]2O[C@H]2C[C@](C)(N)[C@H](O)[C@H](C)O2)Oc2ccc(cc2Cl)[C@H]1O` [VANCOMYCIN], the MIC in the test on Bacillus subtilis turned out to be 0.25 µg/mL (≈ 0.173 µM); in the test with Micrococcus luteus, 0.125 µg/mL (≈ 0.0863 µM).

The values are drawn from ChEMBL document CHEMBL2163285, “Chrolactomycins from the actinomycete actinospica” (2012).
